# Data published in BindingDB's records for doi:10.1021/acs.jmedchem.0c01922 (University of Toronto Mississauga, 2021).
# Target: T1, Histone deacetylase 11 (Homo sapiens, UniProt Q96DB2)
# T1 sequence (Q96DB2 whole entry): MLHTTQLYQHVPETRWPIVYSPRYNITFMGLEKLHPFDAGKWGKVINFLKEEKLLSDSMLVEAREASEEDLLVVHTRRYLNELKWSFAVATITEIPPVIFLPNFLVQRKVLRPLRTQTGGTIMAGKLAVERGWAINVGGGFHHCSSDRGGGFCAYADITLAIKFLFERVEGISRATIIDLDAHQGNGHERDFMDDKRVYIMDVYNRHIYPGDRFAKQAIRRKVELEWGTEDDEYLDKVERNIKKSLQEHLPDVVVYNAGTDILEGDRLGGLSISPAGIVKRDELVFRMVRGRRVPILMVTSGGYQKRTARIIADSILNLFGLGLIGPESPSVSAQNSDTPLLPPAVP
# Assay: Inhibition of full length human HDAC11 using FAM-labeled acetylated peptide as substrate by electrophoretic mobility shift assay
# Procedure, shortened: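 Full-length human HDAC isoform enzymatic assay by electrophoretic mobility shift, using a FAM-labelled acetylated peptide substrate. […] Values are the mean of duplicate experiments with 95% confidence intervals.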
smiles,measurement,value
O=C(NO)c1ccc(CN(Cc2cccnc2)S(=O)(=O)c2cc(F)c(F)c(F)c2F)cc1,IC50,> 1000 nM
